# In ChEMBL document CHEMBL2417474, “Synthesis, antiproliferative and anti-inflammatory activities of some novel 6-aryl-2-(p-(methanesulfonyl)phenyl)-4,5-dihydropyridazi-3(2H)-ones” (Eur J Med Chem, 2013):
# Tests used:
# Assay type in all cases: functional
# [1] = test system: SK-MEL-5; assay: Growth inhibition of human SK-MEL-5 cells assessed as cell growth at 10 uM after 48 hrs by sulforhodamine B assay; settings: SK-MEL-5, 48 h, read-out: Activity
# [2] = test system: M14; assay: Growth inhibition of human M14 cells assessed as cell growth at 10 uM after 48 hrs by sulforhodamine B assay; settings: M14, 48 h, read-out: Activity
# [3] = Growth inhibition of human HCC2998 cells after 48 hrs by sulforhodamine B assay; settings: HCC 2998, 48 h; for CC50: read-out: LC50 (the source's name)
# Procedure, shortened: (§1)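 NCI 60-cell-line panel grown in RPMI-type medium with 5% fetal calf serum and 2 mM L-glutamine. Cells preincubated 24 h, then exposed continuously for 48 h to compound in DMSO at 10^-4 to 10^-8 M (five 10-fold levels). Growth read by SRB protein stain. GI50 is the concentration giving a 50% reduction in net protein increase relative to control cells.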
# [4] = test system: Malme-3M; assay: Growth inhibition of human MALME-3M cells after 48 hrs by sulforhodamine B assay; settings: for CC50: read-out: LC50 (the source's name); procedure, shortened: as §1
# [5] = test system: MDA-MB-231; assay: Growth inhibition of human MDA-MB-231 cells after 48 hrs by sulforhodamine B assay; settings: MDA-MB-231, 48 h; procedure, shortened: as §1
# [6] = test system: HOP-92; assay: Growth inhibition of human HOP92 cells assessed as cell growth at 10 uM after 48 hrs by sulforhodamine B assay; settings: HOP-92, 48 h, read-out: Activity
# [7] = test system: A549; assay: Growth inhibition of human A549/ATCC cells assessed as cell growth at 10 uM after 48 hrs by sulforhodamine B assay; settings: A549, 48 h, read-out: Activity
# [8] = test system: DU-145; assay: Growth inhibition of human DU145 cells after 48 hrs by sulforhodamine B assay; settings: DU-145, 48 h; for CC50: read-out: LC50 (the source's name); procedure, shortened: as §1
# [9] = test system: SNB-19; assay: Growth inhibition of human SNB19 cells assessed as cell growth at 10 uM after 48 hrs by sulforhodamine B assay; settings: SNB-19, 48 h, read-out: Activity
# [10] = test system: HCT-15; assay: Growth inhibition of human HCT15 cells after 48 hrs by sulforhodamine B assay; settings: HCT-15, 48 h; procedure, shortened: as §1
# [11] = test system: SK-OV-3; assay: Growth inhibition of human SKOV3 cells assessed as cell growth at 10 uM after 48 hrs by sulforhodamine B assay; settings: SK-OV-3, 48 h, read-out: Activity
# [12] = test system: 786-0; assay: Growth inhibition of human 786-0 cells assessed as cell growth at 10 uM after 48 hrs by sulforhodamine B assay; settings: 786-0, 48 h, read-out: Activity
# [13] = test system: NCI-H226; assay: Growth inhibition of human NCI-H226 cells after 48 hrs by sulforhodamine B assay; settings: NCI-H226, 48 h; for CC50: read-out: LC50 (the source's name)
# Procedure, shortened: (§2)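 NCI 60-cell-line panel. Cells were grown in medium with 5% fetal calf serum and 2 mM L-glutamine, then preincubated 24 h in plates. Compounds were added from DMSO at five 10-fold concentrations from 100 to 0.01 µM and left on cells continuously for 48 h. Cell growth was read by sulforhodamine B protein stain. GI50 is the concentration that halves net protein increase relative to control cells.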
# [14] = test system: MDA-MB-231; assay: Growth inhibition of human MDA-MB-231 cells assessed as cell growth at 10 uM after 48 hrs by sulforhodamine B assay; settings: MDA-MB-231, 48 h, read-out: Activity
# [15] = test system: OVCAR-3; assay: Growth inhibition of human OVCAR3 cells assessed as cell growth at 10 uM after 48 hrs by sulforhodamine B assay; settings: OVCAR-3, 48 h, read-out: Activity
# [16] = Growth inhibition of human NCI-ADR-RES cells after 48 hrs by sulforhodamine B assay; procedure, shortened: as §2
# [17] = test system: HT-29; assay: Growth inhibition of human HT-29 cells after 48 hrs by sulforhodamine B assay; settings: HT-29, 48 h; procedure, shortened: as §1
# [18] = test system: ACHN; assay: Growth inhibition of human ACHN cells assessed as cell growth at 10 uM after 48 hrs by sulforhodamine B assay; settings: read-out: Activity
# [19] = test system: LOX IMVI; assay: Growth inhibition of human LOXIMVI cells after 48 hrs by sulforhodamine B assay; settings: for CC50: read-out: LC50 (the source's name); procedure, shortened: as §1
# [20] = test system: SK-MEL-2; assay: Growth inhibition of human SK-MEL-2 cells after 48 hrs by sulforhodamine B assay; settings: SK-MEL-2, 48 h; procedure, shortened: as §2
# [21] = test system: U-251; assay: Growth inhibition of human U251 cells after 48 hrs by sulforhodamine B assay; settings: U-251, 48 h; for CC50: read-out: LC50 (the source's name)
# Procedure, shortened: (§3)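 NCI 60-line panel. Cells were grown in medium with 5% fetal calf serum and 2 mM L-glutamine and preincubated 24 h in plates. Compound in DMSO was added at 10^-4 to 10^-8 M (five 10-fold levels), with continuous exposure for 48 h. Growth was read by SRB protein staining. GI50 is the concentration giving 50% reduction in net protein increase versus control cells.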
# [22] = test system: HT-29; assay: Growth inhibition of human HT-29 cells assessed as cell growth at 10 uM after 48 hrs by sulforhodamine B assay; settings: HT-29, 48 h, read-out: Activity
# [23] = test system: HCT-116; assay: Growth inhibition of human HCT116 cells assessed as cell growth at 10 uM after 48 hrs by sulforhodamine B assay; settings: HCT-116, 48 h, read-out: Activity
# [24] = test system: UACC-257; assay: Growth inhibition of human UACC257 cells after 48 hrs by sulforhodamine B assay; settings: UACC-257, 48 h; procedure, shortened: as §3
# [25] = test system: SN12C; assay: Growth inhibition of human SN12C cells assessed as cell growth at 10 uM after 48 hrs by sulforhodamine B assay; settings: read-out: Activity
# [26] = test system: UACC-62; assay: Growth inhibition of human UACC62 cells after 48 hrs by sulforhodamine B assay; settings: UACC-62, 48 h; procedure, shortened: as §3
# [27] = test system: PC-3; assay: Growth inhibition of human PC3 cells assessed as cell growth at 10 uM after 48 hrs by sulforhodamine B assay; settings: PC-3, 48 h, read-out: Activity
# [28] = test system: HOP-62; assay: Growth inhibition of human HOP62 cells after 48 hrs by sulforhodamine B assay; settings: HOP-62, 48 h; for CC50: read-out: LC50 (the source's name); procedure, shortened: as §1
# [29] = test system: SK-MEL-2; assay: Growth inhibition of human SK-MEL-2 cells assessed as cell growth at 10 uM after 48 hrs by sulforhodamine B assay; settings: SK-MEL-2, 48 h, read-out: Activity
# [30] = test system: RXF 393; assay: Growth inhibition of human RXF393 cells assessed as cell growth at 10 uM after 48 hrs by sulforhodamine B assay; settings: RXF 393, 48 h, read-out: Activity
# [31] = test system: SNB-75; assay: Growth inhibition of human SNB75 cells assessed as cell growth at 10 uM after 48 hrs by sulforhodamine B assay; settings: SNB-75, 48 h, read-out: Activity
smiles,measurement,setting,value
Cc1ccc(C2=NN(c3ccc(S(C)(=O)=O)cc3)C(=O)CC2)cc1,growth at 10 µM,[1],13.9%
same,growth at 10 µM,[2],10.2%
same,GI50,[3],2.75 µM
same,TGI,[3],> 100 µM
same,CC50,[3],> 100 µM
same,TGI,[4],> 100 µM
same,CC50,[4],> 100 µM
same,GI50,[5],0.83 µM
same,LC50,[5],> 100 µM
same,TGI,[5],> 100 µM
same,growth at 10 µM,[6],60.9%
same,growth at 10 µM,[7],36.6%
same,GI50,[8],2.91 µM
same,TGI,[8],> 100 µM
same,CC50,[8],> 100 µM
same,growth at 10 µM,[9],55%
same,GI50,[10],0.61 µM
same,LC50,[10],> 100 µM
same,TGI,[10],> 100 µM
same,growth at 10 µM,[11],19.9%
same,growth at 10 µM,[12],38.3%
same,GI50,[13],0.43 µM
same,TGI,[13],> 100 µM
same,CC50,[13],> 100 µM
same,growth at 10 µM,[14],47.8%
same,growth at 10 µM,[15],-14.7%
same,GI50,[16],0.27 µM
same,LC50,[16],> 100 µM
same,GI50,[17],0.33 µM
same,LC50 (50% lethal concentration),[17],> 100 µM
same,TGI,[17],10 µM
same,growth at 10 µM,[18],54.5%
same,GI50,[19],0.74 µM
same,TGI,[19],> 100 µM
same,CC50,[19],> 100 µM
same,GI50,[20],0.43 µM
same,LC50,[20],> 100 µM
same,TGI,[20],> 100 µM
same,GI50,[21],0.45 µM
same,TGI,[21],> 100 µM
same,CC50,[21],> 100 µM
same,growth at 10 µM,[22],11.1%
same,growth at 10 µM,[23],17.7%
same,GI50,[24],0.61 µM
same,LC50 (concentration killing 50% of cells),[24],> 100 µM
same,TGI,[24],> 100 µM
same,growth at 10 µM,[25],39.7%
same,GI50,[26],0.46 µM
same,LC50 (50% net cell kill concentration),[26],> 100 µM
same,TGI,[26],> 100 µM
same,growth at 10 µM,[27],29.3%
same,GI50,[28],1.3 µM
same,TGI,[28],> 100 µM
same,CC50,[28],> 100 µM
same,growth at 10 µM,[29],6.35%
same,growth at 10 µM,[30],15.4%
same,growth at 10 µM,[31],8.1%
CCc1ccc(C2=NN(c3ccc(S(C)(=O)=O)cc3)C(=O)CC2)cc1,growth at 10 µM,[1],10.7%
same,growth at 10 µM,[2],5.99%
same,GI50,[3],5.27 µM
same,TGI,[3],53.4 µM
same,CC50,[3],> 100 µM
same,GI50,[4],6.8 µM
same,TGI,[4],> 67.6 µM
same,CC50,[4],> 100 µM
same,GI50,[5],3.46 µM
same,LC50,[5],> 100 µM
same,TGI,[5],> 100 µM
same,growth at 10 µM,[6],68.6%
same,growth at 10 µM,[7],35.6%
same,GI50,[8],5.66 µM
same,TGI,[8],> 100 µM
same,CC50,[8],> 100 µM
same,growth at 10 µM,[9],51.5%
same,GI50,[10],1.9 µM
same,LC50,[10],> 100 µM
same,TGI,[10],> 100 µM
same,growth at 10 µM,[11],28.7%
same,growth at 10 µM,[12],36.5%
same,GI50,[13],0.2 µM
same,TGI,[13],> 100 µM
same,CC50,[13],> 100 µM
same,growth at 10 µM,[14],55.5%
same,growth at 10 µM,[15],-13.6%
same,GI50,[16],0.4 µM
same,LC50,[16],> 100 µM
same,TGI,[16],3.34 µM
same,GI50,[17],0.41 µM
same,LC50 (50% lethal concentration),[17],> 100 µM
same,TGI,[17],12.1 µM
same,growth at 10 µM,[18],46%
same,GI50,[19],3.5 µM
same,TGI,[19],> 100 µM
same,CC50,[19],> 100 µM
same,GI50,[20],0.9 µM
same,LC50,[20],> 100 µM
same,TGI,[20],> 100 µM
same,GI50,[21],1.91 µM
same,TGI,[21],> 100 µM
same,CC50,[21],> 100 µM
same,growth at 10 µM,[22],11.5%
same,growth at 10 µM,[23],15.7%
same,GI50,[24],3.3 µM
same,LC50 (concentration killing 50% of cells),[24],> 100 µM
same,TGI,[24],61.5 µM
same,growth at 10 µM,[25],31.4%
same,GI50,[26],0.78 µM
same,LC50 (50% net cell kill concentration),[26],> 100 µM
same,TGI,[26],> 100 µM
same,growth at 10 µM,[27],56.6%
same,GI50,[28],4.3 µM
same,TGI,[28],> 100 µM
same,CC50,[28],> 100 µM
same,growth at 10 µM,[29],36.9%
same,growth at 10 µM,[30],27.4%
same,growth at 10 µM,[31],16.7%
O=c1[nH]cc(F)c(=O)[nH]1 [FLUOROURACIL],GI50,[3],0.05 µM
same,GI50,[4],0.05 µM
same,GI50,[5],6.6 µM
same,GI50,[8],0.36 µM
same,GI50,[10],0.11 µM
same,GI50,[13],54.7 µM
same,GI50,[16],0.31 µM
same,GI50,[17],0.17 µM
same,GI50,[19],0.24 µM
same,GI50,[20],56.7 µM
same,GI50,[21],0.9 µM
same,GI50,[24],3.55 µM
same,GI50,[26],0.52 µM
same,GI50,[28],0.39 µM
